Published values collected from several papers.
Lines come from different studies, so protocols differ.
LATS2: Serine/threonine-protein kinase LATS2 (LATS2, Homo sapiens, UniProt Q9NRM7)
MME: Neprilysin (MME, Homo sapiens, UniProt P08473)
Nos2: Nitric oxide synthase, inducible (Nos2, Mus musculus, UniProt P29477)

SMILES	target	test	setting	endpoint	value
Nc1ncc(-c2nc(N3CCOCC3)nc(N3CCOCC3)n2)c(C(F)F)n1	Serine/threonine-protein kinase 38 (STK38, Homo sapiens, UniProt Q15208)	binding, competition with immobilised ligand	10 µM	remaining binding	66%
COc1cc(Nc2ncc(F)c(Nc3ccc4c(n3)NC(=O)C(C)(C)O4)n2)cc(OC)c1OC	LATS2	binding, competition with immobilised ligand	10 µM	inhibition	100%
c1ccc(C(NCCNC(c2ccccc2)c2ccccc2)c2ccccc2)cc1	MME	enzyme activity, inhibitor	10 µM	inhibition	8%
COCc1c(-c2cc3cc(C)cc(OC)c3s2)c2c(N)ncnn2c1CN1CCNC(=O)C1	Nos2	enzyme activity, inhibitor	10 µM	inhibition	17%
C[C@H](C(=O)N[C@H]1COc2ccccc2[C@@H]1S(C)(=O)=O)c1ccc(F)cc1	MME	enzyme activity, inhibitor	10 µM	inhibition	-1%
CCN(CC)CCCC[C@H](NC(=O)[C@H](CC(C)C)NC(=O)[C@H](C)NC(=O)[C@H](Cc1ccccc1)NC(=O)c1ccc(C(C)(C)C)cc1)C(=O)N[C@@H](CO)C(=O)OC	Histone-lysine N-methyltransferase ASH1L (ASH1L, Homo sapiens, UniProt Q9NR48)	thermal stability, DSF	25 µM	ΔTm	-0.39 °C
COc1ncccc1-c1cnn2ccc(N3CCN(C(=O)OC(C)C)CC3)nc12	Phosphatidylinositol 5-phosphate 4-kinase type-2 gamma (PIP4K2C, Homo sapiens, UniProt Q8TBX8)	binding, competition with immobilised ligand	1 µM	remaining binding	9.5%
Cc1sc2c(c1C)C(c1ccc(Cl)cc1)=N[C@@H](CC(=O)OC(C)(C)C)c1nnc(C)n1-2	Stimulator of interferon genes protein (STING1, Homo sapiens, UniProt Q86WV6, H232R)	thermal stability, DSF	200 µM	ΔTm	-1.58 °C
Cc1ncc(C)n2nc(/C=C/c3nc(N4CCCC4)cc(N4CCOCC4)n3)nc12	Nos2	enzyme activity, inhibitor	10 µM	inhibition	10%
C#Cc1n[nH]c2c(-c3cn([C@@H](C)c4ccccn4)c(=O)[nH]c3=O)cc(F)cc12	Tyrosine-protein kinase JAK2 (JAK2, Homo sapiens, UniProt O60674)	enzyme activity, inhibitor	0.1 µM	inhibition	-1%
Cc1nn(C)cc1-c1nc2c(N3CCN(Cc4ccc(Cl)cc4)CC3)c(Cl)cnc2[nH]1	LATS2	binding, competition with immobilised ligand	1 µM	remaining binding	77%
